Experimental data taken from ChEMBL document CHEMBL4251693, “Indolylmaleimide Derivative IM-17 Shows Cardioprotective Effects in Ischemia-Reperfusion Injury” (ACS Med Chem Lett, 2018).
Calls of active or inactive are those of the source. The calls are words filed in the database; no cut-off is given here. Peptide text beside a SMILES is read from it. * marks the point of attachment. Cbz = O=C(OCc1ccccc1)*

Columns and labels:
H9c2 [1] = assay: Cytotoxicity against rat H9c2 cells at 30 uM; type: cell-based; conditions: h9c2, 30 µM
Heart [2] = assay: Cardioprotective activity against Langendorff isolated Sprague-Dawley rat heart ischemia-reperfusion injury model assessed as improvement in LVDP at 0.3 uM administered for 10 mins as infusion followed by 30 mins of global ischemia and 60 mins of reperfusion; type: functional, tissue-based
Method in brief: (§1)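 Isolated rat hearts perfused in Langendorff mode with Krebs-Henseleit buffer. Compound (HCl salt) added to the perfusate for 10 min before no-flow global ischemia of 30 min, then 60 min reperfusion with flow restored. Left ventricular developed pressure recovery taken as heart function; creatine kinase released from myocardium taken as membrane integrity marker.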

[3] = Stability in rat liver S9 fraction at 5 uM after 30 mins by HPLC method; type: ADME, subcellular; conditions: s9, 0.5 h
Heart [4] = assay: Cardioprotective activity against Langendorff isolated Sprague-Dawley rat heart ischemia-reperfusion injury model assessed as suppression of creatine kinase release at 0.3 uM administered for 10 mins as infusion followed by 30 mins of global ischemia and 60 mins of reperfusion; type: functional, tissue-based; method in brief: as §1
HL-60 [5] = assay: Cytoprotective activity against H2O2-induced necrosis in human HL60 cells incubated for 1 hr followed by H2O2 stimulation by LDH release assay; type: functional, cell-based; conditions: HL-60, 1 h
Method in brief: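 Necrosis of HL-60 cells induced by H2O2 and quantified as lactate dehydrogenase release from the cytosol; IC50 derived.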

H9c2 [6] = assay: Cytoprotective activity against TBHP-induced necrosis in rat H9c2 cells incubated for 4 hrs by LDH release assay; type: functional, cell-based; conditions: H9c2, 4 h
Method in brief: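 Rat cardiomyoblast H9c2 cells treated with TBHP (300 μM) with or without test compound; necrotic cell death quantified by LDH release assay.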

HL-60 [7] = assay: Cytoprotective activity against H2O2-induced necrosis in human HL60 cells assessed as increase in cell viability at 10 to 100 uM incubated for 1 hr followed by H2O2 stimulation measured after 3 hrs by Alamar blue assay; type: functional, cell-based
Method in brief: (§2)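 HL-60 cells treated with H2O2 (100 μM, 3 h) with or without various cell death inhibitors (cyclophilin D, PARP-1, necroptosis, autophagy). Viability read by AlamarBlue.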

HL-60 [8] = assay: Cytoprotective activity against H2O2-induced necrosis in human HL60 cells assessed as increase in cell viability at 1 to 5 mM incubated for 1 hr followed by H2O2 stimulation measured after 3 hrs by Alamar blue assay; type: functional, cell-based; method in brief: as §2
HL-60 [9] = assay: Cytoprotective activity against actinomycin D-induced apoptosis in human HL60 cells assessed as increase in cell viability at 100 uM incubated for 1 hr followed by actinomycin D stimulation measured after 6 hrs by Alamar blue assay; type: functional, cell-based
Method in brief: (§3)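 HL-60 cells given a death inducer with or without test agent (10 μM) or Z-VAD (100 μM). Inducers were actinomycin D 1 μM for 6 h, camptothecin 1 μM for 6 h, etoposide 100 μM for 4 h, FasL 100 ng/mL for 18 h, H2O2 100 μM for 3 h, and TBHP 30 μM for 3 h. Viability read by AlamarBlue.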

HL-60 [10] = assay: Cytoprotective activity against H2O2-induced apoptosis in human HL60 cells assessed as increase in cell viability at 100 uM incubated for 1 hr followed by H2O2 stimulation measured after 4 hrs by phase contrast microscopy; type: functional, cell-based
Method in brief: (§4)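 HL-60 cells exposed to low-level H2O2 (30 μM, 4 h) with or without test agent (10 μM) or Z-VAD (100 μM). Viability read by AlamarBlue; morphology by phase-contrast imaging.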

HL-60 [11] = assay: Cytoprotective activity against H2O2-induced necrosis in human HL60 cells assessed as increase in cell viability at 100 uM incubated for 1 hr followed by H2O2 stimulation measured after 3 hrs by Alamar blue assay; type: functional, cell-based; method in brief: as §3
HL-60 [12] = assay: Cytoprotective activity against TBHP-induced necrosis in human HL60 cells assessed as increase in cell viability at 100 uM incubated for 1 hr followed by TBHP stimulation measured after 3 hrs by Alamar blue assay; type: functional, cell-based
HL-60 [13] = assay: Cytoprotective activity against camptothecin-induced apoptosis in human HL60 cells assessed as increase in cell viability at 100 uM incubated for 1 hr followed by camptothecin stimulation measured after 6 hrs by Alamar blue assay; type: functional, cell-based; method in brief: as §3
HL-60 [14] = assay: Cytoprotective activity against Fas ligand-induced apoptosis in human HL60 cells assessed as increase in cell viability at 100 uM incubated for 1 hr followed by Fas ligand stimulation measured after 18 hrs by Alamar blue assay; type: functional, cell-based; method in brief: as §3
Jurkat [15] = assay: Cytoprotective activity against FasL-induced apoptosis in human Jurkat cells assessed as increase in cell viability at 100 uM incubated for 1 hr followed by FasL stimulation measured after 18 hrs by phase contrast microscopy; type: functional, cell-based
Method in brief: (§5)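 Jurkat cells exposed to FasL (100 ng/mL, 18 h) with or without test agent (10 μM) or Z-VAD (100 μM). Viability measured by AlamarBlue and morphology by phase-contrast imaging.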

HL-60 [16] = assay: Cytoprotective activity against etoposide-induced apoptosis in human HL60 cells assessed as increase in cell viability at 100 uM incubated for 1 hr followed by etoposide stimulation measured after 4 hrs by Alamar blue assay; type: functional, cell-based; method in brief: as §3
HL-60 [17] = assay: Cytoprotective activity against H2O2-induced apoptosis in human HL60 cells assessed as increase in cell viability at 100 uM incubated for 1 hr followed by H2O2 stimulation measured after 4 hrs by Alamar blue assay; type: functional, cell-based; method in brief: as §4
Jurkat [18] = assay: Cytoprotective activity against FasL-induced apoptosis in human Jurkat cells assessed as increase in cell viability at 100 uM incubated for 1 hr followed by FasL stimulation measured after 18 hrs by Alamar blue assay; type: functional, cell-based; method in brief: as §5
Heart [19] = assay: Cardioprotective activity against Langendorff isolated Sprague-Dawley rat heart ischemia-reperfusion injury model assessed as suppression of creatine kinase release at 3 uM administered for 10 mins as infusion followed by 30 mins of global ischemia and 60 mins of reperfusion; type: functional, tissue-based; method in brief: as §1
Heart [20] = assay: Cardioprotective activity against Langendorff isolated Sprague-Dawley rat heart ischemia-reperfusion injury model assessed as improvement in LVDP at 3 uM administered for 10 mins as infusion followed by 30 mins of global ischemia and 60 mins of reperfusion; type: functional, tissue-based; method in brief: as §1
Rattus norvegicus [21] = assay: Cardioprotective activity against Sprague-Dawley rat ischemia reperfusion-induced arrhythmia model assessed as ventricular fibrillation time at 3 mg/kg, iv administered 5 mins before ischemia (reference value: 95.3 +/- 13 sec); type: functional
Rattus norvegicus [22] = assay: Cardioprotective activity against Sprague-Dawley rat ischemia reperfusion-induced arrhythmia model assessed as ventricular fibrillation time at 3 mg/kg, iv administered 1 min before reperfusion (reference value: 96.3 +/- 24.1 sec); type: functional
Rattus norvegicus [23] = assay: Cardioprotective activity against Sprague-Dawley rat ischemia reperfusion-induced arrhythmia model assessed as ventricular fibrillation time at 1 mg/kg, iv administered 5 mins before ischemia (reference value: 95.3 +/- 13 sec); type: functional
Rattus norvegicus [24] = assay: Toxicity in Sprague-Dawley rat ischemia reperfusion-induced arrhythmia model assessed as mortality at 1 mg/kg, iv administered 5 mins before ischemia (reference value: 60%); type: organism-based; conditions: in vivo
Rattus norvegicus [25] = assay: Toxicity in Sprague-Dawley rat ischemia reperfusion-induced arrhythmia model assessed as mortality at 3 mg/kg, iv administered 5 mins before ischemia (reference value: 60%); type: organism-based; conditions: in vivo
Rattus norvegicus [26] = assay: Toxicity in Sprague-Dawley rat ischemia reperfusion-induced arrhythmia model assessed as mortality at 3 mg/kg, iv administered 1 min before reperfusion (reference value: 75%); type: organism-based; conditions: in vivo
Jurkat [27] = assay: Cytoprotective activity against CHX-induced necroptosis in human Jurkat cells assessed as increase in cell viability at 30 uM incubated for 1 hr followed by CHX stimulation by phase contrast microscopy; type: functional, cell-based
Method in brief: (§6)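 Jurkat necroptosis induced with FasL (100 ng/mL, 20 h) together with Z-VAD (100 μM) or cycloheximide (5 μM). Test agents were run at 10 μM alongside a necroptosis inhibitor at 30 μM. Viability read by AlamarBlue; morphology examined by phase-contrast imaging.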

HL-60 [28] = assay: Cytoprotective activity against H2O2-induced necrosis in human HL60 cells assessed as increase in cell viability at 1 to 10 uM incubated for 1 hr followed by H2O2 stimulation measured after 3 hrs by Alamar blue assay; type: functional, cell-based; method in brief: as §2
Jurkat [29] = assay: Cytoprotective activity against FasL-induced necroptosis in human Jurkat cells assessed as increase in cell viability at 30 uM incubated for 1 hr followed by FasL stimulation measured after 20 hrs by phase contrast microscopy; type: functional, cell-based; method in brief: as §6
Jurkat [30] = assay: Cytoprotective activity against CHX-induced necroptosis in human Jurkat cells assessed as increase in cell viability at 30 uM incubated for 1 hr followed by CHX stimulation by Alamar blue assay; type: functional, cell-based; method in brief: as §6
Jurkat [31] = assay: Cytoprotective activity against Z-VAD-induced necroptosis in human Jurkat cells assessed as increase in cell viability at 30 uM incubated for 1 hr followed by Z-VAD stimulation by Alamar blue assay; type: functional, cell-based; method in brief: as §6
Jurkat [32] = assay: Cytoprotective activity against Z-VAD-induced necroptosis in human Jurkat cells assessed as increase in cell viability at 30 uM incubated for 1 hr followed by Z-VAD stimulation by phase contrast microscopy; type: functional, cell-based; method in brief: as §6
Jurkat [33] = assay: Cytoprotective activity against FasL-induced necroptosis in human Jurkat cells assessed as increase in cell viability at 30 uM incubated for 1 hr followed by FasL stimulation measured after 20 hrs by Alamar blue assay; type: functional, cell-based; method in brief: as §6

SMILES: CCCNC1=C(c2cn(C)c3ccccc23)C(=O)N(C)C1=O
- Activity (H9c2 [1]): Non-Toxic
- Activity (Heart [2]): Active
- Stability [3]: Unstable
- Activity (Heart [4]): Active
- IC50 (HL-60 [5]): 440 nM
- IC50 (H9c2 [6]): 4400 nM

SMILES: CN1C(=O)C(NCCCCN)=C(c2cn(C)c3ccccc23)C1=O
- IC50 (HL-60 [5]): 1300 nM

SMILES: O=C1NCCc2c(OCCCCN3CCCCC3)cccc21
- Activity (HL-60 [7]): inactive

SMILES: Cn1cnc(N)c2ncnc1-2
- Activity (HL-60 [8]): inactive

SMILES: COC(=O)C[C@H](NC(=O)[C@H](C)NC(=O)[C@@H](NC(=O)OCc1ccccc1)C(C)C)C(=O)O (Cbz-Val-Ala-Asp(OMe)-OH)
- Activity (HL-60 [9]): Active
- Activity (HL-60 [10]): Active
- Activity (HL-60 [11]): inactive
- Activity (HL-60 [12]): inactive
- Activity (HL-60 [13]): Active
- Activity (HL-60 [14]): Active
- Activity (Jurkat [15]): Active
- Activity (HL-60 [16]): Active
- Activity (HL-60 [17]): Active
- Activity (Jurkat [18]): Active

SMILES: CN1C(=O)C(NCCN)=C(c2cn(C)c3ccccc23)C1=O [listing 1 of 2 here]
- Activity (Heart [19]): Active
- Activity (Heart [20]): Active

SMILES: CCCCNC1=C(c2cn(C)c3ccccc23)C(=O)N(C)C1=O
- IC50 (HL-60 [5]): 420 nM

SMILES: CN1C(=O)C(NCCN)=C(c2cn(C)c3ccccc23)C1=O.Cl
- Time (Rattus norvegicus [21]): 0 s
- Time (Rattus norvegicus [22]): 57 s
- Time (Rattus norvegicus [23]): 38.2 s
- mortality (Rattus norvegicus [24]): 20%
- mortality (Rattus norvegicus [25]): 0%
- mortality (Rattus norvegicus [26]): 20%

SMILES: CCCCCCNC1=C(c2cn(C)c3ccccc23)C(=O)N(C)C1=O
- IC50 (HL-60 [5]): 380 nM

SMILES: CN1C(=O)C(NCCCN)=C(c2cn(C)c3ccccc23)C1=O
- IC50 (HL-60 [5]): 1300 nM

SMILES: CNC1=C(c2cn(C)c3ccccc23)C(=O)N(C)C1=O
- IC50 (HL-60 [5]): 910 nM

SMILES: CN1C(=O)C(NCCCO)=C(c2cn(C)c3ccccc23)C1=O
- IC50 (HL-60 [5]): 1900 nM

SMILES: CN1C(=O)C(NCCN)=C(c2cn(C)c3ccccc23)C1=O [listing 2 of 2 here]
- Activity (H9c2 [1]): Non-Toxic
- Stability [3]: Stable
- IC50 (HL-60 [5]): 1000 nM
- IC50 (H9c2 [6]): 4900 nM

SMILES: CN1C(=O)C(c2c[nH]c3ccccc23)=C(c2cn(CCCN)c3ccccc23)C1=O
- Activity (H9c2 [1]): Toxic
- IC50 (H9c2 [6]): 3000 nM

SMILES: CN1C(=O)C(NCCO)=C(c2cn(C)c3ccccc23)C1=O
- IC50 (HL-60 [5]): 1300 nM

SMILES: CN1C(=O)C(Cc2c[nH]c3ccccc23)NC1=S (configuration not stated)
- Activity (Jurkat [27]): Active
- Activity (HL-60 [28]): inactive
- Activity (Jurkat [29]): Active
- Activity (Jurkat [30]): Active
- Activity (Jurkat [31]): Active
- Activity (Jurkat [32]): Active
- Activity (Jurkat [33]): Active

SMILES: CN1C(=O)C(NCCCCO)=C(c2cn(C)c3ccccc23)C1=O
- IC50 (HL-60 [5]): 1100 nM
